The source of these data is ChEMBL document CHEMBL1126728, “Synthesis and biochemical evaluation of the CBI-PDE-I-dimer, a benzannelated analog of (+)-CC-1065 that also produces delayed toxicity in mice” (J Med Chem, 1993).

Experiment [1] deals with L1210. Put plainly: In vitro cytotoxicity against mouse leukemia L1210 cells was determined. Type of experiment: functional, cell-based. Summed up:
(§1)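 L1210 mouse leukemia cells in RPMI 1634 supplemented with 5% fetal calf serum, 0.075% sodium bicarbonate, penicillin and streptomycin. Drug added to cultures at about 5 × 10^3 cells/mL, incubated 3 days at 37 °C. Cell number counted with a Coulter counter; IC50 in nM, run side by side with the corresponding CPI analog.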

Experiment [2] relates to Mus musculus. Put plainly: in vivo percent increase in lifespan (ILS) at the optimum dose in L1210 cells. Type of experiment: functional. Summed up:
(§2)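 L1210 leukemia, passaged in syngeneic DBA/2 female mice, was implanted i.p. at 10^6 cells/mouse on day 0; one i.v. dose on day 1 (2% DMA/10% Emulphor EL-620P/88% water); 6 mice per group; dose-response run. Optimal dose = greatest efficacy with ≤15% drug-related deaths. %ILS = (median survival treated/median survival vehicle control − 1) × 100, counting long-term survivors.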

Experiment [3] deals with Mus musculus. Put plainly: Optimum antitumor dose (OD) against L1210 mouse leukemia cells implanted intraperitoneally in CD2F1 mice. It counts as functional. The procedure, abridged:
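L1210 cells passaged in DBA/2 female mice, implanted ip (10^6 cells/mouse) in CD2F1 mice, 6 per group, on day 0. Single iv dose 24 h later (day 1) in 2% DMA, 10% Emulphor EL-620P, 88% sterile water; dose response run. Optimum dose (µg/kg) is the dose giving greatest ILS (median survival) with ≤15% drug-related deaths.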

For experiment [4], the system named is Mus musculus. In words: Median day of death (MDD) in normal (Non tumor bearing) mice treated with a single i.v. dose at 200 ug/kg. Type of experiment: functional. The procedure, abridged:
(§3)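 Non-tumor-bearing mice got one intravenous injection in a vehicle of 2% DMA, 10% Emulphor EL-620P and 88% sterile water. Survival was followed for 90 days, which ended the experiment. Six mice per dose group; the value is the median day of death. Deaths after more than 28 days counted as delayed.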

Experiment [5] concerns Mus musculus. In words: Median day of death (MDD) in normal (Non tumor bearing) mice treated with a single i.v. dose at 100 ug/kg. It counts as functional. The procedure, abridged: as §3
In experiment [6] the test system is Mus musculus. In words: Median day of death (MDD) in normal (Non tumor bearing) mice treated with a single i.v. dose at 25 ug/kg. It counts as functional. The procedure, abridged:
as §3

Experiment [7] deals with Mus musculus. Put plainly: Median day of death (MDD) in normal (Non tumor bearing) mice treated with a single i.v. dose at 400 ug/kg. Type of experiment: functional. Summed up:
as §3

Experiment [8] has as its system Mus musculus. Put plainly: Median day of death (MDD) in normal (Non tumor bearing) mice treated with a single i.v. dose at 50 ug/kg. Type of experiment: functional. Summed up:
as §3

The subject of experiment [9] is Mus musculus. In words: Optimum antitumor dose (OD) against L1210 mouse leukemia cells implanted intraperitoneally in CD2F1 mice (Highest dose tested). It counts as functional. The procedure, abridged:
as §2

For experiment [10], the system named is L1210. Put plainly: In vitro cytotoxicity against mouse leukemia L1210 cells. It counts as functional, cell-based. The procedure, abridged:
as §1

Each structure is given as a SMILES string. pIC50: −log10 of the molar value.

As to `O=C(Nc1ccc2[nH]c(C(=O)N3CC4C[C@@]45C3=CC(=O)c3ccccc35)cc2c1)c1cc2ccccc2[nH]1` (single isomer, unassigned; (+)), the negative logarithm of the IC50 (pIC50) with L1210 [1] was 11.22. In the experiment with Mus musculus [2], the ILS is on record as 67%. Besides, in the experiment with Mus musculus [3], the OD amounted to 100 µg/kg. The same compound showed an MDD with Mus musculus [4] of 7.

Compound `CC(=O)N1CC2C[C@@]23C1=CC(=O)c1ccccc13` (single isomer, unassigned; (+)) had a negative logarithm of the IC50 (pIC50) in the experiment with L1210 [1] of 8.30.

Regarding `COc1c(O)c2c(c3cc(C(=O)N4CCc5c4c(O)c(OC)c4[nH]c(C(=O)N6CC7C[C@@]78C6=CC(=O)c6ccccc68)cc54)[nH]c13)CCN2C(N)=O` (some centres not stated), in the experiment on L1210 [1], the negative-log IC50 (pIC50) was 10.70. The same compound came in with an ILS in the experiment on Mus musculus [2] of 28%. The OD in the experiment with Mus musculus [3] was 200 µg/kg. The MDD in the experiment with Mus musculus [5] is reported as 41; in the experiment with Mus musculus [4], 38; with Mus musculus [6], 48; in the experiment on Mus musculus [7] it was 5; with Mus musculus [8], 42.

In the experiment with L1210 [1], `CC(=O)N1CC2C[C@]23C1=CC(=O)c1ccccc13` (single isomer, unassigned; (-)) showed a pIC50 of 7.15.

For `COc1c(O)c2c(c3cc(C(=O)N4CCc5c4c(O)c(OC)c4[nH]c(C(=O)N6CC7C[C@]78C6=CC(=O)c6ccccc68)cc54)[nH]c13)CCN2C(N)=O` (single isomer, unassigned; (-)), the negative logarithm of the IC50 (pIC50) in the experiment on L1210 [1] is 11.00. Further, in the experiment on Mus musculus [2], the increase in life span (ILS) came to 6%. The compound further showed an OD with Mus musculus [3] of 200 µg/kg. Besides, the MDD in the experiment with Mus musculus [7] came to 5.

The compound `Cc1c[nH]c2c1[C@@]13CC1CN(C(=O)c1cc4cc(NC(=O)c5cc6ccccc6[nH]5)ccc4[nH]1)C3=CC2=O` (some centres not stated) had an ILS in the experiment with Mus musculus [2] of 83%. Further, the OD in the experiment with Mus musculus [3] came to 100 µg/kg. In addition, the MDD with Mus musculus [4] is 3.

`O=C(Nc1ccc2[nH]c(C(=O)N3CC4C[C@]45C3=CC(=O)c3ccccc35)cc2c1)c1cc2ccccc2[nH]1` (single isomer, unassigned; (-)) had a negative-log IC50 (pIC50) in the experiment with L1210 [1] of 9.52. In the experiment with Mus musculus [2], the ILS was determined as 50%. Besides, the OD in the experiment on Mus musculus [9] stood at 1600 µg/kg.

`OC1=CC2=NCC3C[C@@]23c2ccccc21` (some centres not stated) had a negative-log IC50 (pIC50) in the experiment on L1210 [1] of 6.64.

On to `COc1c(O)c2c(c3cc(C(=O)N4CCc5c4c(O)c(OC)c4[nH]c(C(=O)N6C[C@H]7C[C@@]78C6=CC(=O)c6[nH]cc(C)c68)cc54)[nH]c13)CCN2C(N)=O` [(+)-CC-1065], for which the figures for the MDD in the experiment with Mus musculus [6] and in the experiment with Mus musculus [8] were 42 and 41, respectively.

`O=C1C=C2N(C(=O)c3cc4ccccc4[nH]3)CC3C[C@@]23c2ccccc21` (single isomer, unassigned; (+)) gave a negative logarithm of the IC50 (pIC50) with L1210 [1] of 10.00. Besides, the ILS in the experiment on Mus musculus [2] was determined as 50%. Moreover, in the experiment on Mus musculus [3], the OD amounted to 800 µg/kg.

`O=C1C=C2N(C(=O)c3cc4ccccc4[nH]3)CC3C[C@]23c2ccccc21` (single isomer, unassigned; (-)) showed a pIC50 with L1210 [1] of 7.92.

For the compound `OC1=CC2=NCC3C[C@]23c2ccccc21` (some centres not stated), the negative logarithm of the IC50 (pIC50) in the experiment on L1210 [10] is 5.18.

A word on the pIC50: it is the negative decadic logarithm of the IC50, by convention in mol/L. The low end stands for a high IC50, the high end for a low IC50. Usually ILS stands for the gain in survival time of treated over control animals, in per cent. Lower therefore signals little gain in survival.
